Data: ChEMBL document CHEMBL3632540, “Ynamide Click chemistry in development of triazole VEGFR2 TK modulators” (Eur J Med Chem, 2015)

Tests used:
[1] = Cytotoxicity against human HuH7 cells incubated for 72 hrs by SRB assay; type: functional, cell-based, Huh-7
Outline: (§1)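 HCC lines kept in DMEM with 10% FBS, L-glutamine, nonessential amino acids and penicillin/streptomycin at 37 °C, 5% CO2, STR-authenticated. Seeded at 2000 cells/well (Huh7) or 1000 cells/well (Mahlavu); serial dilutions added 24 h later, DMSO control. After 72 h, TCA-fixed, SRB-stained, dye solubilized in 10 mM Tris base, A515 read. Triplicates, normalized to DMSO.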

[2] = Cytotoxicity against human Mahlavu cells incubated for 72 hrs by SRB assay; type: functional, cell-based; outline: as §1
[3] = biological target: Vascular endothelial growth factor receptor 2 (Homo sapiens, UniProt P35968); assay: Inhibition of GST-tagged human recombinant VEGFR2 kinase expressed in Sf9 insect cells by radiometric protein kinase assay
Outline: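 Human VEGFR2 kinase made as GST fusion in Sf9 cells, purified on GSH-agarose, purity checked by SDS-PAGE/silver stain, identity confirmed by mass spectrometry.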

[4] = Homo sapiens, Huh-7, 72 h, read-out: IC50

Vascular endothelial growth factor receptor 2, sequence (P35968 whole entry, the tested form may be a part): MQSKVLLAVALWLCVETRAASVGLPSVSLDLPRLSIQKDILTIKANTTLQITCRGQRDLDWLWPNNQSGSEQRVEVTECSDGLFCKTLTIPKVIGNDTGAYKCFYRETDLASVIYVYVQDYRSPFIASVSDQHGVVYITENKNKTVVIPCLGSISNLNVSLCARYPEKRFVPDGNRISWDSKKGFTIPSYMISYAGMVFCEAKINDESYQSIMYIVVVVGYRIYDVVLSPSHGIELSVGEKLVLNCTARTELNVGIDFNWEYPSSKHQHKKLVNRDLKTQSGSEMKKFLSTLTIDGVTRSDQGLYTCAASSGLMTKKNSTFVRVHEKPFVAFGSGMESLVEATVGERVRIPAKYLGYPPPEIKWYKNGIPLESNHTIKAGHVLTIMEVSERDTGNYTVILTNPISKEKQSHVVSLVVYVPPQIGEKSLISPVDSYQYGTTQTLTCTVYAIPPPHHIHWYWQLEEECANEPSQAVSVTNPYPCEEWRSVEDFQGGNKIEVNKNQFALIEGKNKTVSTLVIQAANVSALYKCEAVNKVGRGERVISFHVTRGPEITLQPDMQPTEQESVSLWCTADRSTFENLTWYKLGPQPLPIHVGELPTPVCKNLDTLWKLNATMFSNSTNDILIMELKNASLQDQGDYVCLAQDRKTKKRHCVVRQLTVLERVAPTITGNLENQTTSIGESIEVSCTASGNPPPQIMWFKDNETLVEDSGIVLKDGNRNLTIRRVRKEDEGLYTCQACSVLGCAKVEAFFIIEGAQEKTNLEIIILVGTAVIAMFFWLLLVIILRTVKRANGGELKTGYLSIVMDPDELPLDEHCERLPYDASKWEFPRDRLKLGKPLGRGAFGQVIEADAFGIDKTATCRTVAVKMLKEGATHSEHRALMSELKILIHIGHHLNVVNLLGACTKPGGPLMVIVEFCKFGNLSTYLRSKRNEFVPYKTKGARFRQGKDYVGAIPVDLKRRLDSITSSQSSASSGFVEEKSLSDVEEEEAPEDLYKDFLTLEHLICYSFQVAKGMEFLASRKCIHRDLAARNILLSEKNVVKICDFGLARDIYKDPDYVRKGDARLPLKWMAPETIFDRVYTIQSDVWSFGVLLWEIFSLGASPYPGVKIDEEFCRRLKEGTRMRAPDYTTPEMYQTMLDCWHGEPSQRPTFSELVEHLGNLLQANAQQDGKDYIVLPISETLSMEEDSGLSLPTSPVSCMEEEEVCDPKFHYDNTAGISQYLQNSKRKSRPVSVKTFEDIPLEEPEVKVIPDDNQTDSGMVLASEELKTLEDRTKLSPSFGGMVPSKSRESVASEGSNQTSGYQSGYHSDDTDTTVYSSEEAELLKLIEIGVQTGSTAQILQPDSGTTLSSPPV

In the case of `CCS(=O)(=O)c1ccc(OC)c(Nc2cn(-c3ccc(NC(N)=O)c(-c4cccc5ccccc45)c3)nn2)c1`, the IC50 ([1]; huh-7) is reported as “Not Active”, the IC50 [2] is reported as 27.9 µM and the IC50 ([3]; read-out: IC50) is reported as over 100 µM.
In the case of `CCS(=O)(=O)c1ccc(OC)c(Nc2cn(-c3cc(-c4ccccc4)nc(-c4ccccc4)n3)nn2)c1`, the IC50 ([3]; sf9) is reported as “Not Active”.
Work on `CCS(=O)(=O)c1ccc(OC)c(Nc2cn(-c3cccc(-c4cccnc4)c3)nn2)c1` yielded an IC50 [1, 4] of 12.8 µM, an IC50 [2] of 11.8 µM and an IC50 ([3]; read-out: IC50) of over 100 µM.
Compound `CCS(=O)(=O)c1ccc(OC)c(Nc2cn(-c3ccc(O)c(-c4cc[nH]c4)c3)nn2)c1` has an IC50 [1, 4] of 18.6 µM, an IC50 [2] of 11.9 µM and an IC50 ([3]; read-out: IC50) of 40.1 µM.
`CCS(=O)(=O)c1ccc(OC)c(Nc2cn(-c3ccc(O)c(-c4ccccn4)c3)nn2)c1` gave an IC50 [1, 4] of 17.7 µM, an IC50 [2] of 13.8 µM and an IC50 ([3]; read-out: IC50) of 6.96 µM.
For `CCS(=O)(=O)c1ccc(OC)c(Nc2cn(-c3cccc(-c4ccccn4)c3)nn2)c1`, the IC50 ([3]; read-out: IC50) was 42 µM.
For `CCS(=O)(=O)c1ccc(OC)c(Nc2cn(-c3ccc(O)c(-c4cccnc4)c3)nn2)c1`, the IC50 ([3]; sf9) was “Not Active”.
